According to the EternaBench riboswitch data:

Test system: MS2 coat protein
Assay: apparent Kd, MS2 coat protein; higher = weaker binding; RNA-MaP array; FMN 200 µM where present
In short: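 Each design was made on Illumina sequencing-chip clusters by stalled E. coli RNA polymerase and titrated with SNAP-549-labelled MS2 coat protein from 0.7 or 1.5 nM, doubling to 3 µM, in the absence and then the presence of constant ligand. The buffer was 100 mM Tris-HCl pH 7.5, 80 mM KCl, 4 mM MgCl2, BSA, DTT, yeast tRNA and Tween-20. The apparent Kd is the median of filtered per-cluster fits of binding curves, with green signal normalised to red-channel RNA signal and control-cluster median Fmax.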

[1] = designed as: ON switch for flavin mononucleotide, no ligand
[2] = ligand present: flavin mononucleotide, designed as: ON switch for flavin mononucleotide
[3] = designed as: OFF switch for flavin mononucleotide, no ligand
[4] = ligand present: flavin mononucleotide, designed as: OFF switch for flavin mononucleotide

Sequence	apparent Kd [1]	apparent Kd [2]	apparent Kd [3]	apparent Kd [4]
CAGCGAUAGCUGAACAAUCUAUCUGAGGAUAUCAUGAAUAAACAUGAGGAUCACCCAUGUAAAUAUGAGAAGGCAGAUAGAUUG	4.82 nM	4.78 nM		
GCCUCACAUGAGGAUCACCCAUGUCAGGAUAUACCCAUCCGGCGCAAUUGCAGCCGUAGUAGAAGGGACAUGCA			21.2 nM	45.8 nM
AAGCGAGGGACAGGAUAUGCGGCAAAACUUUCCGCAGAAGGGUCGACAUGAGGAUCACCCAUGUCCUUACGCUCCAAGUAGAGG	189 nM	277 nM		
GUAGCUAUUAUUAUACAUGAGGAUCACCCAUGUUACAUGUGUAAGGAUAUUGAAGUUAUUAUUAUCAAGAAGGUACUAUGCUAC	15.5 nM	8.71 nM		
AAAGAACAUGAGGAUCACCCAUGUGAGGAUAUGCGAAAACCGCUGGCGCACCAGACGGGCAGAAGGCAUAUGGU			75.6 nM	92.5 nM
UUAUACAUGAGGAUCUCCCAUGACAUGAGGAUCACCCAUGUGCAGGAUAUACGUGUUAUAAUAUAGUAGAAGGGCAGUCUAUAU			36.8 nM	104 nM
GGUCCAUUAUGAGGAUAUGGCACCUUAUUGGUGCCAGAAGGCAUGUCUAUAGACAUGAGGAUCACCCAUGUAUUAAUUUGGACC	360 nM	41.4 nM		
AGCUCGGGUGCAGGAUAUCCGCCGGAUCGCAGUGGAGAAGGGCGCCAAGCGAACAUGAGGAUCACCCAUGUAUCGGAGCCGGAC	55.6 nM	11.1 nM		
GUGUAGUCAGGAUAUACAUAGGAAGAGAAGAGAAGAGAAGCACAUGAGGAUCACCCAUGUAGAAGGGACAGUGU			70.9 nM	82.9 nM
ACAUGAGAGUUAGGAUAUCUUGUACCUACAUGUGACAUGAGGAUCACCCAUGUGGUAAGUAUGAGGGAGAAGGAACAGAUAUGU	43.9 nM	33.9 nM		
UGUGUGUGACAGGAUAUGCUGGUUAUGAGACGGGUAGAAGGGUCUACAUGAGGAUCACCCAUGUGGCCGGUUGG			19 nM	21.2 nM
CUAUGAAGAAUAGGAUAUUCGAUCAAAAGGAUAGAAGAAGGGUUACAUGAGGAUCACCCAUGUAUGCACAUGAGGAUCCCUUAG			188 nM	196 nM
AGGAGUAAAGGGAAUAACAUGAGGAUCACCCAUGUAUGGGAGAGAAGGCAUAUCGGAGGACGAUAUGAGGAUAUUUAAACUUUA	106 nM	20.5 nM		
AGCGAACAUGAGGAUCACCCAUGUGAAAAACAUAGAGGAUAUGUCGCAUGCGUGUAAAAGACAGAAGGCUAUCGCG	71.6 nM	33.9 nM		
CUUCGUAUAGAGGAUAUAGGUUACCUCGGUAUCCUAGAAGGCUGUACAUGAGGAUCACCCAUGUACUUCAGAUC			12.4 nM	14.5 nM
GAGUGACAUGAGGAUCACCCAUGUGAGGAUAUCGGACGGACCAAAUUAACAAUUUUUGCGAGAAGGCACAUCGG			59.5 nM	72.4 nM
AUGUUUCAUGUAGGAUAUGCAUAGCGUUGCUAUGCAGAAGGACAUGAGGAUCACCCAUGUAUAUUAUCAUUACAUAUCAUACAU			45.7 nM	546 nM
AAGGAUCGAGGAUAUACAUAGAUACAGAUUCAUGUAGAACUACAUGAGGAUCACCCAUGUAGAAGGCGAUCAUA			27.1 nM	127 nM
GUCAGCUCGUGAGGAUAUACAACACUGCUUCGGCAGUCUAUUAAGAUCACAUGAGGAUCACCCAUGUAGAAGGCACGAGCUGAU			14.9 nM	292 nM
GGGUACAUCGGAGGAUAUCAUGUAACUACAUGAGGAUCACCCAUGUCGAUGGAGACAUCGGAGAUUGAGAAGGCCGAUGUACCG	261 nM	10.1 nM		
UGUCGGAGCAGAGGAUAUACAUGAGGAUCACCCAUGUAAUAAAGUGAAGCCUGAAAACAGGCAAUGUAGAAGGCUGCUCCGACA			11.5 nM	85 nM
CUAUAGAUAUCAGGAUAUCUAUUUCCAACAUGAGGAUCACCCAUGUUGAGGAUCACCCAUGUAAAGGAGAAGGGAUAUCUAUAG	69.1 nM	16.4 nM		
UUACUGCGAGGAUAUGCGAUCCAGACCAUGAUGUAAUUCCGACAUGAGGAUCACCCAUGUAGAAGGUGCAGUGG			22.4 nM	27.1 nM
GCUAUAGAUGUAGGAUAUCAUAUAGAAGCUAUGUGAGAAGGACAUGAGGAUCACCCAUGUCAAUGGCUGGAGCGAAGUUAUGGC			30.4 nM	35.2 nM
GUGGCACAUGAGGAUCACCCAUGUCAGGAUAUCGUGUGUUUUUUUUCGGCCGCGCGCGCGAGAAGGGACGUCUU			149 nM	120 nM
UGUGUUAUUGGAGGAUAUCGAUAUCAAACAUGAGGAUCACCCAUGUUGAGGAUCACACAUGUAAAUGAGAAGGCCGACGUAGUG	12.5 nM	16.2 nM		
UAUUGAUAAUAUUUUCACAUGAGGAUCACCCAUGUCGCUCGACAGGAUAUAUUUUAUUUGUUUAAGUAGAAGGGUCGCAGAUUU	143 nM	109 nM		
GUGGUCUCCGCAGGAUAUGGCUCGGGCACGACACCAGAAGGGCGGACAUGAGGAUCACCCAUGUUCGCGGGUGGGUCCUAAGGA			6.39 nM	7.49 nM

Sequence	apparent Kd [1]	apparent Kd [2]	apparent Kd [3]	apparent Kd [4]
AUCCGGGCUAACAUGAGGAUCACCCAUGUGUUAUACUUAAUAUAGGAUAUGUUUAUACUUUUUGGGCAGAAGGAUGGCCCGGAU	83.1 nM	68.8 nM		
GGUUGGUAUUACAACGGCCUGAGGGAGGAUAUACAAGGCCGGCGUCGCACAUGAGGAUCACCCAUGUAGAAGGCCCAAGGCCUG			6.97 nM	12 nM
GCGAAUUAGUGAGGAUAUACAUAAUUUAAAACUGUAGAAGGCACAAUCCUCAAGACAUGAGGAUCACCCAUGUGAUAUUAAGCU			46 nM	158 nM
GUAGCAUACGGAGGAUAUUCAUACCGGAAACGGACAUGAGGAUCACCCAUGUGGCGAAAGCCAUGGGAGAAGGCCGUAUGCUAC	318 nM	149 nM		
AGGUCGGGAUAAGGGCAUUCGACUCAGGAUAUGGGAGGUUUACAUGAGGAUCACCCAUGUUUCACCCAGAAGGGAGUUCAAACU	7.59 nM	5.84 nM		
CAGUCUACAGGAUAUACAUGAGGAUCACCCAUGUAAAUUCACUUUCGGUAGUCUACAUGUAGAAGGGUAGACUG			125 nM	38.8 nM
CGUAACUGCAUAGGAUAUUGUUACAUGAGGAUCACCCAUGUUUUUCGGAUUAUUUAUCUACUUAGCAAGAAGGAUGGAGUUACG	6.82 nM	4.74 nM		
GUGGUACAUGAGGAUCACCCAUGUAAGGAUAUAGUCGUCUGGUGGUCUCGGGUGGUGGCUAGAAGGUGCGUGCG			189 nM	177 nM
AAGCUCGUGUGAGGAUAUGCCGCCGUUUCGGCUGCAGAAGGUGCUACGUUACAUGAGGAUCACCCAUGUCUCUGUUGUUUCGUA	42.6 nM	49.7 nM		
UUAAUUAAUUAAUUAUACAUGAGGAUCACCCAUGUAAGUGAUCAGGAUAUCAGCUCGAAUAGAGCUGAGAAGGGAUACAUGUAA	199 nM	111 nM		
GCACGUAGACAGAAGGCGACAUGAGGAUCACCCAUGUUGGCUCGGGUAUGACCAAUCCGCAUGAUCGAGGAUAUGUCCGCGGGC			265 nM	19.2 nM
AUAAAACAUGAGGAUCACCCAUGUGAGGAUAUGCUAAAAUAAAAUAAAAUAAAAUAAUGCAGAAGGCACAAAUA			59.6 nM	74.6 nM
GGUGUCAUCGAGAAGGCCUCAACAUGAGGAUCACCCAUGUUGUAAUAUGGGAGGAUAUCGAUGAUACAGCUACGUUUCGUAGCC	20.7 nM	6.23 nM		
GGUGCGUGUAAAGGAUAUAUGUACUGAGAGGACAUAGAAGGUUACAUGAGGAUCACCCAUGUAGGAAGCGAAAGUUAUCACGUG			11.7 nM	25.3 nM
CUUUUGUGAGGAUAUCAGUAGUAAAGAAAUAAAAUUACUACUGAGAAGGCACAUGAGGAUCACCCAUGUUCCUC			36.2 nM	192 nM
ACUUUACAUGAGGAUCACCCAUGUUUUGGUGGAUCAGGAUAUAAAUUGAAUGAGUUUUAGUUAGAAGGGAUAUUUA	89.8 nM	99 nM		
CAGUACUGAGGAUAUACAUGAGGAUCACCCAUGUGUUCCAGCUAGGAAACUAGCAGAAGUAGAAGGCAGUACUG			24.6 nM	441 nM
UUAAAACAUGAGGAUCACCCAUGUGAGGAUAUGAGCCGACUGUCCUGUCGGCAUGUAGUCAGAAGGUGCAGGGU			62.2 nM	109 nM
UUUUAGCGAGGAUAUACAUUUUUUUUAUUAUCCUCAUUAUUACAUGAGGAUCACCCAUGUAGAAGGCGCAUUUU			41 nM	139 nM
GUGUAGAUAGGAUAUGCAUGAGUCUAGCGAAGCUAGGCUCUACAUGAGGAUCACCCAUGUAGAAGGGUCUACAC			20.6 nM	17.2 nM
AGAGUGUGAGGAUAUAUGGUGCAGAUGAAGGGAUAGAAGGAGUAGAAGGUACAUGAGGAUCACCCAUGUUAGGA			27.4 nM	21.7 nM
GGAUCCGCUUCCGCCACAUGAGGAUCACCCAUGUGUAUGAACAGAAGGGCGACCUCAAAGAGGGCGCAGGAUAUGUACUCGUAC	78.3 nM	48.6 nM		
AGCUAGUCAGGAUAUACAAACAUGUCAAAAGACGUGAAGAGACAUGAGGAUCACCCAUGUAGAAGGGACUAGCA			26.6 nM	70.9 nM
GGACGUCAGAUUAACAUGAGGAUCACCCAUGUCUUUUGACAUGAGGAUAUGCAACGUAAUUCGUUGCAGAAGGCAUGGACGUCC	1010 nM	89.8 nM		
UAAAUUUUAUGAUAUUAUGACAUUAGAAGGCUGUACAUGUUGAUACAUGAGGAUCACCCAUGUAUAGAGGAUAUAGACAAUUUU			31 nM	65.1 nM
UGUUUGCGGCAGGAUAUCCAUCCGCGGUGUGGUGGAGAAGGGCUGACAUGAGGAUCACCCAUGUGCGUCCUGUU			23.6 nM	27.9 nM
GUAGCAACAUGAGGAUCACCCAUGUAGGAUAUCGCUAUUGUAAUCAUGAAACAUGAUUACAAUAGCGAGAAGGACAUAUGCUAC			6.93 nM	10.2 nM
